# Measured values as given in ChEMBL document CHEMBL4689842, “EUbOPEN Chemogenomics Library wave 1” (2021).
# Several values for one entry are separate records, joined by “and”; a condition that tells them apart may be missing. Identical values can stand only once.
# What was measured:
# [1] = tested on: HEK-293T; assay: Multiplex assay against HEK293T; assay type: toxicity, cell-based; settings: human, 10 µM, compound concentration 10 uM;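 as to Population Tubulin-Different-Phenotype (%): share of the cells with healthy nuclei that show this phenotype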
# In short: (§1)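 Live cells carried four stains from seeding: Hoechst33342, BioTracker Green Microtubule Cytoskeleton Dye, MitoTracker Red and Annexin V Alexa Fluor 680. They were imaged on a CQ1 microscope at 37°C and 5% CO2 after compound addition. Using CellPathfinder machine-learning gating, cells were split into Hoechst high-intensity objects or normal cells, normal cells into healthy, pyknosed or fragmented nuclei, and pyknosed cells into mitotic or apoptotic; tubulin, mitochondrial-mass and membrane-permeability phenotypes are per cents of healthy-nucleus cells.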
# [2] = tested on: U2OS; assay: Multiplex assay against U2OS; assay type: toxicity, cell-based; settings: human, 10 µM, compound concentration 10 uM; in short: as §1
smiles,measurement,setting,value
COc1ccccc1-c1cc(Nc2cccc(CS(N)(=O)=O)c2)ncn1,Population Apoptotic (%),"[1]; 12 h, replicate 1",31% and 19%
same,Population Fragmented Nuclei (%),"[1]; 12 h, replicate 1",21% and 13%
same,Population Healthy Nuclei (%),"[1]; 12 h, replicate 1",58% and 71%
same,Population Hoechst High Intensity Objects (%),"[1]; 12 h, replicate 1",17% and 8%
same,Population Membrane Permeable-Phenotype (%),"[1]; 12 h, replicate 1",3%
same,Population Mitochondria Different-Phenotype (%),"[1]; 12 h, replicate 1",6% and 5%
same,Population Mitotic Cells (%),"[1]; 12 h, replicate 1",68% and 80%
same,Population Normal (%),"[1]; 12 h, replicate 1",82% and 91%
same,Population Pyknosed Nuclei (%),"[1]; 12 h, replicate 1",20% and 15%
same,Population Tubulin-Different-Phenotype (%),"[1]; 12 h, replicate 1",5% and 3%
same,Total Cell Count,"[1]; 12 h, replicate 1",577 and 663
same,Population Apoptotic (%),"[1]; 12 h, replicate 2",8% and 20%
same,Population Fragmented Nuclei (%),"[1]; 12 h, replicate 2",11% and 9%
same,Population Healthy Nuclei (%),"[1]; 12 h, replicate 2",84% and 85%
same,Population Hoechst High Intensity Objects (%),"[1]; 12 h, replicate 2",1% and 3%
same,Population Membrane Permeable-Phenotype (%),"[1]; 12 h, replicate 2",2% and 0%
same,Population Mitochondria Different-Phenotype (%),"[1]; 12 h, replicate 2",7% and 12%
same,Population Mitotic Cells (%),"[1]; 12 h, replicate 2",91%
same,Population Normal (%),"[1]; 12 h, replicate 2",98% and 96%
same,Population Pyknosed Nuclei (%),"[1]; 12 h, replicate 2",4% and 5%
same,Population Tubulin-Different-Phenotype (%),"[1]; 12 h, replicate 2",6% and 7%
same,Total Cell Count,"[1]; 12 h, replicate 2",2027 and 1134
same,Population Apoptotic (%),"[1]; 24 h, replicate 1",24% and 33%
same,Population Fragmented Nuclei (%),"[1]; 24 h, replicate 1",14% and 19%
same,Population Healthy Nuclei (%),"[1]; 24 h, replicate 1",76% and 63%
same,Population Hoechst High Intensity Objects (%),"[1]; 24 h, replicate 1",4% and 13%
same,Population Membrane Permeable-Phenotype (%),"[1]; 24 h, replicate 1",8%
same,Population Mitochondria Different-Phenotype (%),"[1]; 24 h, replicate 1",3% and 5%
same,Population Mitotic Cells (%),"[1]; 24 h, replicate 1",75% and 66%
same,Population Normal (%),"[1]; 24 h, replicate 1",95% and 86%
same,Population Pyknosed Nuclei (%),"[1]; 24 h, replicate 1",8% and 17%
same,Population Tubulin-Different-Phenotype (%),"[1]; 24 h, replicate 1",6%
same,Total Cell Count,"[1]; 24 h, replicate 1",801 and 590
same,Population Apoptotic (%),"[1]; 24 h, replicate 2",11% and 13%
same,Population Healthy Nuclei (%),"[1]; 24 h, replicate 2",66% and 86%
same,Population Hoechst High Intensity Objects (%),"[1]; 24 h, replicate 2",3%
same,Population Membrane Permeable-Phenotype (%),"[1]; 24 h, replicate 2",6% and 3%
same,Population Mitotic Cells (%),"[1]; 24 h, replicate 2",88% and 86%
same,Population Normal (%),"[1]; 24 h, replicate 2",96%
same,Population Pyknosed Nuclei (%),"[1]; 24 h, replicate 2",2% and 4%
same,Population Tubulin-Different-Phenotype (%),"[1]; 24 h, replicate 2",9% and 23%
same,Total Cell Count,"[1]; 24 h, replicate 2",3407 and 1342
same,Population Apoptotic (%),"[2]; 12 h, replicate 1",53% and 27%
same,Population Fragmented Nuclei (%),"[2]; 12 h, replicate 1",10% and 8%
same,Population Healthy Nuclei (%),"[2]; 12 h, replicate 1",82% and 84%
same,Population Membrane Permeable-Phenotype (%),"[2]; 12 h, replicate 1",13% and 7%
same,Population Mitochondria Different-Phenotype (%),"[2]; 12 h, replicate 1",23% and 20%
same,Population Mitotic Cells (%),"[2]; 12 h, replicate 1",46% and 72%
same,Population Normal (%),"[2]; 12 h, replicate 1",93% and 98%
same,Population Pyknosed Nuclei (%),"[2]; 12 h, replicate 1",7% and 6%
same,Population Tubulin-Different-Phenotype (%),"[2]; 12 h, replicate 1",19% and 10%
same,Total Cell Count,"[2]; 12 h, replicate 1",160 and 443
same,Population Apoptotic (%),"[2]; 12 h, replicate 2",0% and 25%
same,Population Fragmented Nuclei (%),"[2]; 12 h, replicate 2",9%
same,Population Healthy Nuclei (%),"[2]; 12 h, replicate 2",75% and 86%
same,Population Hoechst High Intensity Objects (%),"[2]; 12 h, replicate 2",16% and 11%
same,Population Membrane Permeable-Phenotype (%),"[2]; 12 h, replicate 2",17% and 9%
same,Population Mitochondria Different-Phenotype (%),"[2]; 12 h, replicate 2",21%
same,Population Mitotic Cells (%),"[2]; 12 h, replicate 2",100% and 75%
same,Population Normal (%),"[2]; 12 h, replicate 2",83% and 88%
same,Population Tubulin-Different-Phenotype (%),"[2]; 12 h, replicate 2",12% and 34%
same,Total Cell Count,"[2]; 12 h, replicate 2",138 and 311
same,Population Apoptotic (%),"[2]; 24 h, replicate 1",68% and 25%
same,Population Healthy Nuclei (%),"[2]; 24 h, replicate 1",79% and 93%
same,Population Hoechst High Intensity Objects (%),"[2]; 24 h, replicate 1",3% and 2%
same,Population Membrane Permeable-Phenotype (%),"[2]; 24 h, replicate 1",16% and 7%
same,Population Mitochondria Different-Phenotype (%),"[2]; 24 h, replicate 1",30% and 18%
same,Population Mitotic Cells (%),"[2]; 24 h, replicate 1",31% and 75%
